Calls of active or inactive are those of the source. The calls are words filed in the database; no cut-off is given here.
Tests used:
Mus musculus [1] = species on record: Mus musculus; experiment: Antagonist selectivity after a 24-h pretreatment period, in the mouse abdominal stretch assay using Bremazocine as the agonist.; type: functional, Abdomen
How it was run: (§1)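 Mice, acetic acid abdominal stretch assay. Ether 32 mg/kg sc given 24 h beforehand (vehicle sterile water with 16% MeOH and 1% HCl). Agonist (morphine 3.2 mg/kg, BW373U86 10 mg/kg, or bremazocine) given sc 15 min before ip acetic acid. Read-out is % antagonism of the agonist effect.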

Mus musculus [2] = experiment: Antagonism of morphine antinociceptive ED50 by the compound. Onset and Duration of morphine antagonist action in the mouse tail flick assay at a Pretreatment time of 24 hours.(sc administration); type: functional
How it was run: (§2)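 Mice, tail flick test. Ether given sc (vehicle: distilled water, 5% aqueous DMSO or 5% hydroxypropyl-β-cyclodextrin), then morphine; pretreatment intervals from the standard 30 min up to 72 h. Antagonism taken as the shift in morphine antinociceptive ED50.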

Mus musculus [3] = experiment: Comparison of the antinociceptive agonist/antagonist profile of activity by Phenylquinone-abdominal stretch test.(sc administration); type: functional
How it was run: (§3)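 Mice, phenylquinone abdominal stretch, hot plate or tail flick tests. Compounds given sc in distilled water, 5% aqueous DMSO or 5% hydroxypropyl-β-cyclodextrin.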

[4] = biological target: Kappa-type opioid receptor (Rattus norvegicus, UniProt P34975); experiment: In vitro binding affinity against Opioid receptor kappa 1 in rat brain homogenates.; type: tissue-based
How it was run: (§4)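 Crude membranes from brain minus cerebellum, homogenized in 50 mM Tris, pH 7.4. Radioligands [3H]DAMGO 2 nM (μ), [3H]DPDPE 1.8 nM (δ), [3H]U69,593 1.1 nM (κ). Nonspecific binding defined with 10 μM naloxone. Compounds from DMSO stock; final DMSO ≤0.1%.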

Mus musculus [5] = experiment: Comparison of the antinociceptive agonist/antagonist profile of activity byhot plate test.(sc administration); type: functional; how it was run: as §3
Mus musculus [6] = experiment: Antagonist selectivity after a 24-h pretreatment period, in the mouse abdominal stretch assay using morphine (3.2 mg/kg) as the agonist.; type: functional, Abdomen; how it was run: as §1
Mus musculus [7] = experiment: Antagonism of morphine antinociceptive ED50 by the compound. Onset and Duration of morphine antagonist action in the mouse tail flick assay at a Pretreatment time of 72 hours.(sc administration); type: functional; how it was run: as §2
Mus musculus [8] = experiment: Effect of antagonist (Naltrindole, 10 mg/kg for a pretreatment time of 15 min)on the inhibition of acetic acid-induced abdominal stretches by the compound (10 mg/kg sc); type: functional, Abdomen
How it was run: (§5)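 Mice, acetic acid abdominal stretch assay (stretches induced by ip acetic acid). Ether 10 mg/kg sc, given after a selective antagonist: β-FNA 32 mg/kg at 24 h, naltrindole 10 mg/kg at 15 min, or nor-BNI 32 mg/kg at 24 h beforehand. Read-out is % antagonism.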

Mus musculus [9] = experiment: Antagonist selectivity after a 24-h pretreatment period, in the mouse abdominal stretch assay using BW373U86 (10 mg/kg) as the agonist.; type: functional, Abdomen; how it was run: as §1
Mus musculus [10] = experiment: Antagonism of morphine antinociceptive ED50 by the compound. Onset and Duration of morphine antagonist action in the mouse tail flick assay at a Pretreatment time of 2 hr. (30 mg/kg sc administration); type: functional; how it was run: as §2
Mus musculus [11] = experiment: Antagonism of morphine antinociceptive ED50 by the compound. Onset and Duration of morphine antagonist action in the mouse tail flick assay at a Pretreatment time of 6 hours.(sc administration); type: functional; how it was run: as §2
Mus musculus [12] = experiment: Effect of antagonist (Nor-BNI, 32 mg/kg for a pretreatment time of 24 h) on the inhibition of acetic acid-induced abdominal stretches by the compound (10 mg/kg sc); type: functional, Abdomen; how it was run: as §5
Mus musculus [13] = experiment: Effect of antagonist (beta-FNA, 32 mg/kg for a pretreatment time of 24 h) on the inhibition of acetic acid-induced abdominal stretches by the compound (10 mg/kg sc); type: functional, Abdomen; how it was run: as §5
Mus musculus [14] = species on record: Mus musculus; experiment: Percent MPE was evaluated in mouse tail withdrawal assay; type: functional
How it was run: (§6)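 Mice, tail withdrawal test in 50 °C water. Ethers dissolved in sterile water containing 16% MeOH and 1% HCl and injected sc. ED50 in mg/kg and % MPE reported; means ± SEM from 6 animals.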

Mus musculus [15] = experiment: Antagonism of morphine antinociceptive ED50 by the compound. Onset and Duration of morphine antagonist action in the mouse tail flick assay at a Pretreatment time of 36 hours.(sc administration); type: functional; how it was run: as §2
[16] = biological target: Delta-type opioid receptor (Rattus norvegicus, UniProt P33533); experiment: In vitro binding affinity against Opioid receptor delta 1 (DPDPE) in rat brain homogenates.; type: tissue-based; how it was run: as §4
Mu-type opioid receptor = Mu-type opioid receptor (Rattus norvegicus, UniProt P33535); experiment: In vitro binding affinity against Opioid receptor mu 1 (DAMGO) opioid receptor in rat brain homogenates.; type: tissue-based; how it was run: as §4
Mus musculus [17] = experiment: Comparison of the antinociceptive agonist/antagonist profile of activity by tail flick test.(sc administration); type: functional; how it was run: as §3
Mus musculus [18] = species on record: Mus musculus; experiment: Antinociceptive potency determined by mouse tail withdrawal assay.; type: functional; how it was run: as §6
Mus musculus [19] = experiment: Comparison of the antinociceptive agonist/antagonist profile of activity by Tail Flick vs morphine test.(Inactive up to 30 mg/kg; sc administration); type: functional, organism-based; design: dose 30 mg/kg
Mus musculus [20] = experiment: Comparison of the antinociceptive agonist/antagonist profile of activity by Tail Flick vs morphine test (sc administration); inactive up to 30 mg/kg; type: functional, organism-based; design: dose 30 mg/kg
Mus musculus [21] = experiment: Comparison of the antinociceptive agonist/antagonist profile of activity by tail flick test (sc administration); inactive up to 30 mg/kg; type: functional, organism-based; design: dose 30 mg/kg; how it was run: as §3
Mus musculus [22] = experiment: Comparison of the antinociceptive agonist/antagonist profile of activity byhot plate test (sc administration); inactive up to 20 mg/kg.; type: functional, organism-based; design: dose 20 mg/kg; how it was run: as §3
Mus musculus [23] = experiment: Comparison of the antinociceptive agonist/antagonist profile of activity by hot plate test.(sc administration); inactive up to 20 mg/Kg; type: functional, organism-based; how it was run: as §3
Mus musculus [24] = experiment: Comparison of the antinociceptive agonist/antagonist profile of activity by Tail Flick vs morphine test.(sc administration); type: functional
Mus musculus [25] = experiment: Percent MPE was evaluated in mouse tail withdrawal assay at 32 mg/kg; type: functional; how it was run: as §6
Mus musculus [26] = experiment: Comparison of the antinociceptive agonist/antagonist profile of activity by Tail Flick vs morphine test.(sc administration) inactive up to 30 mg/kg; type: functional, organism-based; design: dose 30 mg/kg
Mus musculus [27] = experiment: Comparison of the antinociceptive agonist/antagonist profile of activity by hot plate test.(sc administration)

Sequence of Mu-type opioid receptor (P33535 whole entry): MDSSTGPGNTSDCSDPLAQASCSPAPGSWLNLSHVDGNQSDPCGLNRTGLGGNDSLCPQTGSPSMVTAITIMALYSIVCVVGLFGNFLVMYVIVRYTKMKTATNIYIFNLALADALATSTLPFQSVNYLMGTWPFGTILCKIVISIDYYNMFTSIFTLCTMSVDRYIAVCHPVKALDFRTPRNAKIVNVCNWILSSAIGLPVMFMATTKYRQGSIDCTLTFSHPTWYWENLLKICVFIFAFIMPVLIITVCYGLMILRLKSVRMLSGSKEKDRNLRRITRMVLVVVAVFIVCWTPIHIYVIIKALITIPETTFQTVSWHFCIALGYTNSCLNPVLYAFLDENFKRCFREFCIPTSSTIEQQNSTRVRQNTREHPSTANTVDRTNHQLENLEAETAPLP
Sequence of Delta-type opioid receptor (P33533 whole entry): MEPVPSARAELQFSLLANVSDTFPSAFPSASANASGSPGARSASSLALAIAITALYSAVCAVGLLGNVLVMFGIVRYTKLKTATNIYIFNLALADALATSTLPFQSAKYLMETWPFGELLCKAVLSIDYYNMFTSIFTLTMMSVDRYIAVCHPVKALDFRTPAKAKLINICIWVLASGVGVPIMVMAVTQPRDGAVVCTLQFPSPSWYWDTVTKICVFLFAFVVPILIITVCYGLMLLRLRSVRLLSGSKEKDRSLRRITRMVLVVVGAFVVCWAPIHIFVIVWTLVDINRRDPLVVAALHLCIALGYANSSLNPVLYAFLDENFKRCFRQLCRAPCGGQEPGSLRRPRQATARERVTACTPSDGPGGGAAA
Sequence of Kappa-type opioid receptor (P34975 whole entry): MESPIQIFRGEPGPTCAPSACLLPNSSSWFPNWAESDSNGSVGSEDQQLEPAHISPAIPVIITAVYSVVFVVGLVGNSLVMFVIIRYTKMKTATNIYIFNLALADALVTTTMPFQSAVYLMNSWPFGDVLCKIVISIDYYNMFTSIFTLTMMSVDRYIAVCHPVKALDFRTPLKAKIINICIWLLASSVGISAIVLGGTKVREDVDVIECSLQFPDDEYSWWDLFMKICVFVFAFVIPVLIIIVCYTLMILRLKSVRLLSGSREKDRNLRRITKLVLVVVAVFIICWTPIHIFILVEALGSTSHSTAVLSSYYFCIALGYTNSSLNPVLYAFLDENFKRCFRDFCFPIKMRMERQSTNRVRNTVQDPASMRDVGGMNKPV

SMILES	ED50 (Mus musculus [3]) [mg/kg]	Ki [4] [nM]	MPE (Mus musculus [14]) [%]	Ki [16] [nM]	Ki (Mu-type opioid receptor) [nM]	ED50 (Mus musculus [18]) [mg/kg]	further results
C#CCOc1ccc2c3c1O[C@H]1C(=O)CC[C@@]4(NC(=O)/C=C/c5ccc(Cl)cc5)[C@@H](C2)N(CC2CC2)CC[C@]314	0.3	19.1	100	21.3	1.6	6.3	Antagonism (Mus musculus [1]): 7%; AD50 (Mus musculus [2]): 4.06 mg/kg; ED50 (Mus musculus [5]): 0.3 mg/kg; Antagonism (Mus musculus [6]): 96%; Antagonism (Mus musculus [7]): 36%; Antagonism (Mus musculus [8]): 3.9%; Antagonism (Mus musculus [9]): 38%; Antagonism (Mus musculus [10]): 17%; AD50 (Mus musculus [11]): 14.11 mg/kg; Antagonism (Mus musculus [12]): 4.8%; Antagonism (Mus musculus [13]): 100%; AD50 (Mus musculus [15]): 3.02 mg/kg; ED50 (Mus musculus [17]): 1.2 mg/kg; ED50 (Mus musculus [19]): inactive
O=C(/C=C/c1ccc(Cl)cc1)N[C@@]12CCC(=O)[C@@H]3Oc4c(OCC5CC5)ccc5c4[C@@]31CCN(CC1CC1)[C@@H]2C5	6.7	131		56.5	7.6		Antagonism (Mus musculus [1]): 19%; AD50 (Mus musculus [2]): 3.41 mg/kg; ED50 (Mus musculus [20]): inactive; Antagonism (Mus musculus [6]): 100%; AD50 (Mus musculus [7]): 11.39 mg/kg; Antagonism (Mus musculus [9]): 0%; Antagonism (Mus musculus [10]): 57%; AD50 (Mus musculus [11]): 0.97 mg/kg; ED50 (Mus musculus [21]): inactive; ED50 (Mus musculus [22]): inactive; AD50 (Mus musculus [15]): 6.82 mg/kg
N#CCOc1ccc2c3c1O[C@H]1C(=O)CC[C@@]4(NC(=O)/C=C/c5ccc(Cl)cc5)[C@@H](C2)N(CC2CC2)CC[C@]314		18	78	89.5	12.4	20.8	
COc1ccc2c3c1O[C@H]1C(=O)CC[C@@]4(NC(=O)/C=C/c5ccc(Cl)cc5)[C@@H](C2)N(CC2CC2)CC[C@]314	0.2						ED50 (Mus musculus [23]): inactive; ED50 (Mus musculus [21]): inactive; ED50 (Mus musculus [24]): 6 mg/kg
COC(=O)COc1ccc2c3c1O[C@H]1C(=O)CC[C@@]4(NC(=O)/C=C/c5ccc(Cl)cc5)[C@@H](C2)N(CC2CC2)CC[C@]314		95.4		24.8	7.6		
O=C(/C=C/c1ccc(Cl)cc1)N[C@@]12CCC(=O)[C@@H]3Oc4c(O)ccc5c4[C@@]31CCN(CC1CC1)[C@@H]2C5 [CLOCINNAMOX]		5.4		12.5	9		
CC(C)Oc1ccc2c3c1O[C@H]1C(=O)CC[C@@]4(NC(=O)/C=C/c5ccc(Cl)cc5)[C@@H](C2)N(CC2CC2)CC[C@]314		14.9		96.4	59.8		
CCCOc1ccc2c3c1O[C@H]1C(=O)CC[C@@]4(NC(=O)/C=C/c5ccc(Cl)cc5)[C@@H](C2)N(CC2CC2)CC[C@]314		19.1		82.6	24.6		MPE (Mus musculus [25]): 35%
C=CCOc1ccc2c3c1O[C@H]1C(=O)CC[C@@]4(NC(=O)/C=C/c5ccc(Cl)cc5)[C@@H](C2)N(CC2CC2)CC[C@]314		17.9	100	65.4	8.9	11.1	
CN1CC[C@]23c4c5ccc(O)c4O[C@H]2[C@@H](O)C=C[C@H]3[C@H]1C5 [MORPHINE]			100			17.9	ED50 (Mus musculus [26]): inactive; ED50 (Mus musculus [27]): 0.9 mg/kg
